In ChEMBL document CHEMBL1131215, “Anhydrolide macrolides. 1. Synthesis and antibacterial activity of 2,3-anhydro-6-O-methyl 11,12-carbamate erythromycin A analogues” (1998):
≈ marks a conversion by molar mass, not a printed value.

What was measured:
Type in all cases: functional
Haemophilus influenzae = assay: In vitro antibacterial activity against DILL strain of Haemophilus influenzae.
Procedure, shortened: (§1)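 MIC determined by standard agar dilution; values in μg/mL.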

Staphylococcus aureus [1] = assay: In vitro antibacterial activity against 6538P strain of Staphylococcus aureus; settings: Staphylococcus aureus; procedure, shortened: as §1
Streptococcus pneumoniae [2] = assay: In vitro antibacterial activity against 5649 strain of Streptococcus pneumoniae; settings: Streptococcus pneumoniae; procedure, shortened: as §1
Streptococcus pneumoniae [3] = assay: In vitro antibacterial activity against ATCC 6303 strain of Streptococcus pneumoniae; settings: Streptococcus pneumoniae, ATCC 6303; procedure, shortened: as §1
Streptococcus pyogenes [4] = assay: In vitro antibacterial activity against PIU 2548 strain of Streptococcus pyogenes; settings: Streptococcus pyogenes; procedure, shortened: as §1
Streptococcus pneumoniae [5] = assay: In vitro antibacterial activity against 5979 strain of Streptococcus pneumoniae; procedure, shortened: as §1
Streptococcus pyogenes [6] = assay: In vitro antibacterial activity against 930 strain of Streptococcus pyogenes; settings: Streptococcus pyogenes; procedure, shortened: as §1
[7] = In vitro antibacterial activity against A-5278 strain of Staphylococcus aureus; settings: Staphylococcus aureus; procedure, shortened: as §1
Staphylococcus aureus [8] = assay: In vitro antibacterial activity against A5177 strain of Staphylococcus aureus; settings: Staphylococcus aureus; procedure, shortened: as §1

Row | MIC (Haemophilus influenzae) [µg/mL] | MIC (Staphylococcus aureus [1]) [µg/mL] | MIC (Streptococcus pneumoniae [2]) [µg/mL] | MIC (Streptococcus pneumoniae [3]) [µg/mL] | MIC (Streptococcus pyogenes [4]) [µg/mL] | MIC (Streptococcus pneumoniae [5]) [µg/mL] | MIC (Streptococcus pyogenes [6]) [µg/mL] | MIC [7] [µg/mL] | MIC (Staphylococcus aureus [8]) [µg/mL] | SMILES
1 | > 64 | 6.2 (≈ 8.33 µM) | < 0.004 | < 0.004 | 0.39 (≈ 0.524 µM) |  |  |  |  | CC[C@H]1OC(=O)/C(C)=C/[C@H](C)[C@@H](O[C@@H]2O[C@H](C)C[C@H](N(C)C)[C@H]2O)[C@@](C)(OC)C[C@@H](C)C(=O)[C@H](C)[C@H]2N(CCCN(C)c3ccccc3)C(=O)O[C@]12C
2 | 32 (≈ 42 µM) | 0.39 (≈ 0.512 µM) | 1 (≈ 1.31 µM) | 0.12 (≈ 0.158 µM) | 0.2 (≈ 0.263 µM) | 8 (≈ 10.5 µM) | 3.1 (≈ 4.07 µM) | 12.5 (≈ 16.4 µM) |  | CC[C@H]1OC(=O)/C(C)=C/[C@H](C)[C@@H](O[C@@H]2O[C@H](C)C[C@H](N(C)C)[C@H]2O)[C@@](C)(OC)C[C@@H](C)C(=O)[C@H](C)[C@H]2N(CC/C=C\c3ccc(Cl)cc3)C(=O)O[C@]12C
3 | 8 (≈ 10.2 µM) | 1.56 (≈ 1.99 µM) | 2 (≈ 2.56 µM) | < 0.004 | 0.2 (≈ 0.256 µM) | > 16 |  |  |  | CC[C@H]1OC(=O)/C(C)=C/[C@H](C)[C@@H](O[C@@H]2O[C@H](C)C[C@H](N(C)C)[C@H]2O)[C@@](C)(OC)C[C@@H](C)C(=O)[C@H](C)[C@H]2N(CCCOc3cccc4cccnc34)C(=O)O[C@]12C
4 |  |  | 4 (≈ 4.38 µM) | 1 (≈ 1.1 µM) |  | 8 (≈ 8.76 µM) |  |  |  | CC[C@H]1OC(=O)/C(C)=C/[C@H](C)[C@@H](O[C@@H]2O[C@H](C)C[C@H](N(C)C)[C@H]2O)[C@@](C)(OC)C[C@@H](C)C(=O)[C@H](C)[C@H]2N(CCc3ccc(OCc4ccccc4)c(OCc4ccccc4)c3)C(=O)O[C@]12C
5 | > 64 | 6.2 (≈ 8.49 µM) | 2 (≈ 2.74 µM) | 0.03 (≈ 0.0411 µM) | 3.1 (≈ 4.25 µM) |  | 50 (≈ 68.5 µM) |  |  | CC[C@H]1OC(=O)/C(C)=C/[C@H](C)[C@@H](O[C@@H]2O[C@H](C)C[C@H](N(C)C)[C@H]2O)[C@@](C)(OC)C[C@@H](C)C(=O)[C@H](C)[C@H]2N(CCNCc3ccccc3)C(=O)O[C@]12C
6 | > 64 | 12.5 (≈ 20 µM) | 2 (≈ 3.21 µM) | 1 (≈ 1.6 µM) | 1.56 (≈ 2.5 µM) | > 64 |  |  | 6.2 (≈ 9.94 µM) | CC[C@H]1OC(=O)/C(C)=C/[C@H](C)[C@@H](O[C@@H]2O[C@H](C)C[C@H](N(C)C)[C@H]2O)[C@@](C)(OC)C[C@@H](C)[C@@H]2NCCN3C(=O)O[C@@]1(C)[C@H]3[C@H]2C
7 | 32 (≈ 44.7 µM) | 1.56 (≈ 2.18 µM) | 2 (≈ 2.79 µM) | 0.5 (≈ 0.698 µM) | 0.2 (≈ 0.279 µM) |  |  |  | 0.78 (≈ 1.09 µM) | CC[C@H]1OC(=O)/C(C)=C/[C@H](C)[C@@H](O[C@@H]2O[C@H](C)C[C@H](N(C)C)[C@H]2O)[C@@](C)(OC)C[C@@H](C)C(=O)[C@H](C)[C@H]2N(CCc3ccc(N)cc3)C(=O)O[C@]12C
8 | 16 (≈ 21.9 µM) | 0.39 (≈ 0.534 µM) |  |  | 0.39 (≈ 0.534 µM) |  | 25 (≈ 34.2 µM) | 50 (≈ 68.4 µM) | 0.39 (≈ 0.534 µM) | CC[C@H]1OC(=O)/C(C)=C/[C@H](C)[C@@H](O[C@@H]2O[C@H](C)C[C@H](N(C)C)[C@H]2O)[C@@](C)(OC)C[C@@H](C)C(=O)[C@H](C)[C@H]2N(CCCOc3ccccc3)C(=O)O[C@]12C
9 |  | 0.78 (≈ 1.14 µM) | 2 (≈ 2.91 µM) | 0.25 (≈ 0.364 µM) | 0.2 (≈ 0.291 µM) |  |  |  | 0.78 (≈ 1.14 µM) | CC[C@H]1OC(=O)/C(C)=C/[C@H](C)[C@@H](O[C@@H]2O[C@H](C)C[C@H](N(C)C)[C@H]2O)[C@@](C)(OC)C[C@@H](C)C(=O)[C@H](C)[C@H]2N(Cc3ccccc3)C(=O)O[C@]12C
10 |  | 1.56 (≈ 2.28 µM) | 2 (≈ 2.93 µM) | 0.25 (≈ 0.366 µM) | 0.39 (≈ 0.571 µM) |  |  |  | 1.56 (≈ 2.28 µM) | CCOCCCN1C(=O)O[C@]2(C)[C@@H](CC)OC(=O)/C(C)=C/[C@H](C)[C@@H](O[C@@H]3O[C@H](C)C[C@H](N(C)C)[C@H]3O)[C@@](C)(OC)C[C@@H](C)C(=O)[C@H](C)[C@@H]12
11 | 16 (≈ 22.4 µM) | 0.39 (≈ 0.545 µM) | 0.25 (≈ 0.35 µM) | 0.015 (≈ 0.021 µM) | 0.39 (≈ 0.545 µM) | 16 (≈ 22.4 µM) | 12.5 (≈ 17.5 µM) | 25 (≈ 35 µM) | 0.39 (≈ 0.545 µM) | CC[C@H]1OC(=O)/C(C)=C/[C@H](C)[C@@H](O[C@@H]2O[C@H](C)C[C@H](N(C)C)[C@H]2O)[C@@](C)(OC)C[C@@H](C)C(=O)[C@H](C)[C@H]2N(CCc3ccc(C)cc3)C(=O)O[C@]12C
12 | 32 (≈ 41.8 µM) | 1.56 (≈ 2.04 µM) | 4 (≈ 5.22 µM) | 0.25 (≈ 0.326 µM) | 0.39 (≈ 0.509 µM) |  |  |  |  | CC[C@H]1OC(=O)/C(C)=C/[C@H](C)[C@@H](O[C@@H]2O[C@H](C)C[C@H](N(C)C)[C@H]2O)[C@@](C)(OC)C[C@@H](C)C(=O)[C@H](C)[C@H]2N(CCCc3cnc4ccccc4c3)C(=O)O[C@]12C
13 |  | 0.78 (≈ 1.02 µM) | 0.03 (≈ 0.0392 µM) | < 0.004 | 0.39 (≈ 0.51 µM) |  | 12.5 (≈ 16.3 µM) | 50 (≈ 65.3 µM) |  | CC[C@H]1OC(=O)/C(C)=C/[C@H](C)[C@@H](O[C@@H]2O[C@H](C)C[C@H](N(C)C)[C@H]2O)[C@@](C)(OC)C[C@@H](C)C(=O)[C@H](C)[C@H]2N(CCCOc3ccc(Cl)cc3)C(=O)O[C@]12C
